Tests used:
Type in all cases: functional, cell-based
FM3A = assay: Inhibitory concentration required to inhibit murine mammary carcinoma FM3A cells proliferation; settings: Mus musculus
Outline: (§1)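 Murine cells were suspended at 300000–500000 cells/mL and added 1:1 to wells holding serial dilutions of compound. Cells were counted by Coulter counter after 2 days at 37 °C. IC50 is the concentration inhibiting cell proliferation by 50%, given as mean ± SE from dose–response curves of at least three independent experiments.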

L1210 = assay: Inhibitory concentration required to inhibit murine leukemia L1210 cells proliferation; settings: Mus musculus; outline: as §1
CCRF-CEM = assay: Inhibitory concentration required to inhibit human T-lymphoblast CEM cells proliferation
Outline: (§2)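 Human T-lymphocyte cells seeded at 300000–500000 cells/mL and mixed 1:1 with serial compound dilutions. Incubated 3 days at 37 °C, then cell number counted with a Coulter counter. IC50 taken as the concentration giving 50% inhibition of proliferation, as mean ± SE from dose–response curves of at least three independent experiments.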

MOLT-4 = assay: Inhibitory concentration required to inhibit human T-lymphoblast Molt4 cells proliferation; outline: as §2

IC50 (L1210) [µM]	IC50 (CCRF-CEM) [µM]	IC50 (MOLT-4) [µM]	SMILES	IC50 (FM3A) [µM]
13	57.9	46.9	C=C1CC(COc2cc(C(=O)O)n(C)n2)(c2ccc(Cl)cc2)OC1=O (stereo unspecified)	99.2
14.8	18.5	9.4	C=C1CC(COc2cc(C(=O)O)n(C)n2)(c2ccc(-c3ccccc3)cc2)OC1=O (stereo unspecified)	42
107	174	189	C=C1CC(COc2cc(C(=O)O)n(C)n2)(c2ccccc2)OC1=O (stereo unspecified)	189
522	402	746	C=C1CC(C)(COc2cc(C(=O)O)n(C)n2)OC1=O (stereo unspecified)	755

— ChEMBL document CHEMBL1149173, “Design, synthesis, and biological evaluation of hybrid molecules containing alpha-methylene-gamma-butyrolactones and polypyrrole minor groove binders” (J Med Chem, 2004)
